Assay results as given in ChEMBL document CHEMBL1138404, “Bisindole alkaloids of the topsentin and hamacanthin classes from a marine sponge Spongosorites sp” (J Nat Prod, 2007).
Values after ≈ are worked out from the molar mass of the structure shown.

What was measured:
[1] = test system: Pseudomonas aeruginosa; assay: Antibacterial activity against […] Pseudomonas aeruginosa 1592E; format: functional
Outline: (§1)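 Agar dilution MIC: Mueller Hinton agar plates containing 17 serial dilutions of sample (final 25 to 0.002 μg/mL), meropenem and imipenem as standards. Strains grown 18 h at 37 °C in Fleisch extract broth (10% horse serum for some strains), spotted onto plates by automatic inoculator; MIC read after 18 h incubation.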

[2] = test system: Escherichia coli; assay: Antibacterial activity against […] Escherichia coli 078; format: functional; outline: as §1
[3] = test system: Escherichia coli; assay: Antibacterial activity against […] Escherichia coli DC2; format: functional; outline: as §1
[4] = test system: Enterobacter cloacae; assay: Antibacterial activity against […] Enterobacter cloacae 1321E; format: functional; outline: as §1
[5] = test system: Pseudomonas aeruginosa; assay: Antibacterial activity against […] Pseudomonas aeruginosa 1771; format: functional; outline: as §1
[6] = Cytotoxicity against human SK-MEL-2 cell line; format: cell-based; settings: SK-MEL-2 cells, read-out: ED50 (the source's name)
[7] = test system: Escherichia coli; assay: Antibacterial activity against […] Escherichia coli 1507E; format: functional; outline: as §1
[8] = test system: Salmonella typhimurium; assay: Antibacterial activity against […] Salmonella Typhimurium; format: functional, Salmonella enterica subsp. enterica serovar Typhimurium; settings: Salmonella enterica; outline: as §1
[9] = Cytotoxicity against human XF498 cell line; format: cell-based; settings: XF498 cells, read-out: ED50 (the source's name)
[10] = test system: Pseudomonas aeruginosa; assay: Antibacterial activity against […] Pseudomonas aeruginosa 1771M; format: functional; outline: as §1
[11] = test system: Streptococcus pyogenes; assay: Antibacterial activity against methicillin-resistant Streptococcus pyogenes 77A; format: functional; outline: as §1
[12] = test system: Staphylococcus aureus; assay: Antibacterial activity against methicillin-resistant Staphylococcus aureus SG511; format: functional; outline: as §1
[13] = test system: Enterobacter cloacae; assay: Antibacterial activity against […] Enterobacter cloacae P99; format: functional; outline: as §1
[14] = Cytotoxicity against human HCT15 cell line; format: cell-based; settings: HCT-15 cells, read-out: ED50 (the source's name)
[15] = test system: Streptococcus pyogenes; assay: Antibacterial activity against methicillin-resistant Streptococcus pyogenes 308A; format: functional; outline: as §1
[16] = Cytotoxicity against human A549 cell line; format: cell-based; settings: A549 cells, read-out: ED50 (the source's name)
[17] = test system: Klebsiella aerogenes; assay: Antibacterial activity against […] Klebsiella aerogenes 1522E; format: functional; outline: as §1
[18] = test system: Staphylococcus aureus; assay: Antibacterial activity against methicillin-resistant Staphylococcus aureus 503; format: functional; outline: as §1
[19] = test system: Escherichia coli; assay: Antibacterial activity against […] Escherichia coli DC0; format: functional; outline: as §1
[20] = test system: Klebsiella oxytoca; assay: Antibacterial activity against […] Klebsiella oxytoca 1082E; format: functional; outline: as §1
[21] = test system: Staphylococcus aureus; assay: Antibacterial activity against methicillin-resistant Staphylococcus aureus 285; format: functional; outline: as §1
[22] = test system: Enterococcus faecium; assay: Antibacterial activity against […] Streptococcus faecium MD8b; format: functional; outline: as §1
[23] = Cytotoxicity against human SK-OV-3 cell line; format: cell-based; settings: SK-OV-3 cells, read-out: ED50 (the source's name)
[24] = test system: Pseudomonas aeruginosa; assay: Antibacterial activity against […] Pseudomonas aeruginosa 9027; format: functional; outline: as §1
[25] = test system: Escherichia coli; assay: Antibacterial activity against […] Escherichia coli TEM; format: functional; outline: as §1

| SMILES | MIC [1] [µg/mL] | MIC [3] [µg/mL] | MIC [5] [µg/mL] | CC50 [6] [µg/mL] | CC50 [9] [µg/mL] | MIC [10] [µg/mL] | MIC [11] [µg/mL] | MIC [12] [µg/mL] | CC50 [14] [µg/mL] | MIC [15] [µg/mL] | CC50 [16] [µg/mL] | MIC [18] [µg/mL] | MIC [20] [µg/mL] | MIC [21] [µg/mL] | CC50 [23] [µg/mL] | also measured |
| --- | --- | --- | --- | --- | --- | --- | --- | --- | --- | --- | --- | --- | --- | --- | --- | --- |
| O=C1NC[C@@H](c2c[nH]c3cc(Br)ccc23)N=C1c1c[nH]c2ccccc12 [(R)-6'-DEBROMOHAMACANTHIN B] | > 25 | 25 (≈ 61.4 µM) | 25 (≈ 61.4 µM) | 7.6 (≈ 18.7 µM) | 8.3 (≈ 20.4 µM) | 25 (≈ 61.4 µM) | 12.5 (≈ 30.7 µM) | 12.5 (≈ 30.7 µM) | 4.2 (≈ 10.3 µM) | 6.3 (≈ 15.5 µM) | 3.71 (≈ 9.11 µM) | 12.5 (≈ 30.7 µM) | 25 (≈ 61.4 µM) | 12.5 (≈ 30.7 µM) | 8.5 (≈ 20.9 µM) | MIC [2]: > 25 µg/mL; MIC [4]: > 25 µg/mL; MIC [7]: > 25 µg/mL; MIC [8]: > 25 µg/mL; MIC [13]: > 25 µg/mL; MIC [17]: > 25 µg/mL; MIC [19]: > 25 µg/mL; MIC [22]: > 25 µg/mL; MIC [24]: > 25 µg/mL; MIC [25]: > 25 µg/mL |
| COc1cccc2c1C(=O)c1c(O)c3c(c(O)c1C2=O)C[C@@](O)(C(=O)CO)C[C@@H]3O[C@H]1C[C@H](N)[C@H](O)[C@H](C)O1 [DOXORUBICIN] |  |  |  | 0.01 (≈ 0.0184 µM) | 0.01 (≈ 0.0184 µM) |  |  |  | 0.02 (≈ 0.0368 µM) |  | 0.01 (≈ 0.0184 µM) |  |  |  | 0.03 (≈ 0.0552 µM) |  |
| O=C1N[C@@H](c2c[nH]c3cc(Br)ccc23)CN=C1c1c[nH]c2cc(Br)ccc12 [HAMACANTHIN A] |  |  |  | 5.44 (≈ 11.2 µM) | 5.6 (≈ 11.5 µM) |  |  |  | 4.66 (≈ 9.59 µM) |  | 4.49 (≈ 9.24 µM) |  |  |  | 5.24 (≈ 10.8 µM) |  |
| O=C1NC[C@H](c2c[nH]c3cc(Br)ccc23)N=C1c1c[nH]c2cc(Br)ccc12 [HAMACANTHIN B] |  |  |  | 1.59 (≈ 3.27 µM) | 2.93 (≈ 6.03 µM) |  |  |  | 1.52 (≈ 3.13 µM) |  | 2.14 (≈ 4.4 µM) |  |  |  | 2.61 (≈ 5.37 µM) |  |
| C[C@@H](O)[C@H]1C(=O)N2C(C(=O)O)=C(S[C@@H]3CN[C@H](C(=O)N(C)C)C3)[C@H](C)[C@H]12 [MEROPENEM] | 0.098 (≈ 0.256 µM) | 0.013 (≈ 0.0339 µM) | 0.391 (≈ 1.02 µM) |  |  | 0.049 (≈ 0.128 µM) | 0.004 (≈ 0.0104 µM) | 0.049 (≈ 0.128 µM) |  | 0.004 (≈ 0.0104 µM) |  | 0.049 (≈ 0.128 µM) | 0.049 (≈ 0.128 µM) | 0.098 (≈ 0.256 µM) |  |  |
| O=C(C1=NC(c2c[nH]c3cc(Br)ccc23)CN1)c1c[nH]c2ccccc12 (stereo not given) [SPONGOTINE A] |  |  |  | 5.04 (≈ 12.4 µM) | 7.22 (≈ 17.7 µM) |  |  |  | 9.8 (≈ 24.1 µM) |  | 6.82 (≈ 16.7 µM) |  |  |  | 3.71 (≈ 9.11 µM) |  |
| O=C(C1=NC(c2c[nH]c3ccccc23)CN1)c1c[nH]c2cc(Br)ccc12 (stereo not given) [SPONGOTINE B] | > 25 | 25 (≈ 61.4 µM) | > 25 | > 30 | > 30 | 25 (≈ 61.4 µM) | 25 (≈ 61.4 µM) | 25 (≈ 61.4 µM) | > 30 | 25 (≈ 61.4 µM) | > 30 | 25 (≈ 61.4 µM) | 25 (≈ 61.4 µM) | 25 (≈ 61.4 µM) | > 30 | MIC [2]: > 25 µg/mL; MIC [4]: > 25 µg/mL; MIC [7]: > 25 µg/mL; MIC [8]: > 25 µg/mL; MIC [13]: > 25 µg/mL; MIC [17]: > 25 µg/mL; MIC [19]: > 25 µg/mL; MIC [22]: > 25 µg/mL; MIC [24]: > 25 µg/mL; MIC [25]: > 25 µg/mL |
| O=C(C1=NC(c2c[nH]c3cc(Br)ccc23)CN1)c1c[nH]c2cc(Br)ccc12 (stereo not given) [SPONGOTINE C] |  |  |  | 4.82 (≈ 9.91 µM) | 5.16 (≈ 10.6 µM) |  |  |  | 4.88 (≈ 10 µM) |  | 5.22 (≈ 10.7 µM) |  |  |  | 4.81 (≈ 9.89 µM) |  |
